Measured values as given in PMC3832945 (Molecular pharmaceutics, 2013).
Peptide text beside a SMILES is read from it.

Key:
[1] = molecular target: T1, PepT1 (Mus musculus, UniProt Q9JIP7); experiment: In situ single-pass jejunal perfusion of [3H]fMet-Leu-Phe; type: in vivo
T1 sequence (Q9JIP7 1-709): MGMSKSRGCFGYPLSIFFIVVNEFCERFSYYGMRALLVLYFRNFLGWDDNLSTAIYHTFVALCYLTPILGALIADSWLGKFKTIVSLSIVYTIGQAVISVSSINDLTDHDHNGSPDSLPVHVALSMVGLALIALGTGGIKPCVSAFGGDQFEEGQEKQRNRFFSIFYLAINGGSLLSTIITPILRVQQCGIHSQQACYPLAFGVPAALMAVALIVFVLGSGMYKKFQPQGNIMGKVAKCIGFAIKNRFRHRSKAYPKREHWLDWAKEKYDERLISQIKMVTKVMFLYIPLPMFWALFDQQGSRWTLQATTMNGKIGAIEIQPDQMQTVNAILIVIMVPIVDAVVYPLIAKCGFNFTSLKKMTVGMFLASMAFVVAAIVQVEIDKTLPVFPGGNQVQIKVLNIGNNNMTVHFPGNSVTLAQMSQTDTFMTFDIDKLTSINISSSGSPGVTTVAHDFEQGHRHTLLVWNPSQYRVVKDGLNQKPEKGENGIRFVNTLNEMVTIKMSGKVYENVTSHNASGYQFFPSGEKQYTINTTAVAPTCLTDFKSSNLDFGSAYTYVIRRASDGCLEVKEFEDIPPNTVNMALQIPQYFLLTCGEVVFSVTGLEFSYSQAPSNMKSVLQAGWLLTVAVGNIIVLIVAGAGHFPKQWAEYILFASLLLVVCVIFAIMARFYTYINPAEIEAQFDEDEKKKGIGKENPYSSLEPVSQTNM

[2] = test system: Myeloperoxidase activity (a measure of neutrophil migration); experiment: Myeloperoxidase; type: in vivo, mouse; settings: for effect on MPO activity: 10 μM
Summary of the method: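 Jejunum or colon of wild-type and PepT1 knockout mice perfused in situ with Krebs–Ringer buffer (jejunum 0.067, colon 0.1 mL/min) for 30 min. Then 10 μM test compound, ± 50 mM GlyGly, for 4 h. MPO by o-dianisidine/H2O2 oxidation at pH 6.0, A460 over 2 min, reported as IU/g wet tissue. n = 5, mean ± SE, ANOVA/Tukey.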

[3] = Hydrolysis kinetics in jejunal homogenates; type: in vitro ADME, mouse; settings: 0.4–100 μM, 1 min, 37 °C
Summary of the method: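 Jejunal mucosa scraped from wild-type or PepT1 knockout mice and homogenised in ice-cold PBS for 2 min. Spun at 12 000g for 15 min; supernatant protein at 0.5 mg/mL. Incubated with [3H-Phe]-labelled test compound at 0.4–100 μM, 1 min, 37 °C. Stopped with 10% TFA, HPLC with radiochemical detection. Rate from parent loss; Vmax and Km fitted; n = 4, mean ± SE.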

[4] = test system: PepT1; experiment: Regional intestinal permeability; type: in vivo, mouse; settings: colon, 0.1 μM
Summary of the method: (§1)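 Each region perfused separately in situ in fasted, pentobarbital-anaesthetised (40–60 mg/kg ip) wild-type and PepT1 knockout mice at 31 °C. Perfusate: 135 mM NaCl, 5 mM KCl, 10 mM MES pH 6.5, [14C]inulin, 2 μCi/ml (0.1 μM) labelled compound, 100 mM Phe, 0.1 mL/min. Outflow sampled every 10 min for 90 min and counted. Inulin-corrected steady-state Peff from parallel-tube model; n = 6.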

[5] = molecular target: T1, PepT1; experiment: Regional intestinal permeability; type: in vivo
Summary of the method: as §1

[6] = Metabolism in intestinal segments; type: in vitro ADME, mouse; settings: wild-type mice, 0.8 mM, 5 min, 37 °C
Summary of the method: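 Wild-type intestinal pieces, 1 cm, opened longitudinally to expose the lumen. Incubated in PBS pH 7.4 with 0.8 mM test compound, 5 min, 37 °C, then iced and stopped with 10% TFA. Spun 12 000g, 5 min. Supernatant on reversed-phase C18 HPLC, UV 210 nm, 15–30% acetonitrile (0.1% TFA) gradient over 30 min. Parent and fragments identified with standards.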

[7] = Exposure in portal vein during jejunal perfusion; type: in vivo, mouse; settings: 90 min jejunal perfusion of 0.1 μM [3H-Phe]fMet-Leu-Phe, wild-type mice
Summary of the method: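 Wild-type jejunal single-pass perfusion with 2 μCi/ml (0.1 μM) [3H-Phe]-labelled tripeptide; portal venous blood drawn at 80–90 min. Intact tripeptide and [3H-Phe] measured by HPLC with radiochemical detection: isocratic 30% acetonitrile plus 0.1% TFA, 1.0 mL/min, ambient. Peaks assigned with radiolabelled standards.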

[8] = 50 mM inhibitor, jejunal perfusion, PepT1 knockout mice
[9] = 50 mM inhibitor, jejunal perfusion, wild-type mice

## NCC(=O)N1CCC[C@H]1C(=O)O [GlyPro, glycylproline] (H-Gly-Pro-OH)
[1]
  Ki: 100 mM
[1]; 50 mM inhibitor, 0.1 μM [3H]fMet-Leu-Phe, jejunal perfusion, wild-type mice
  reduction of fMet-Leu-Phe uptake by inhibitor: 33%
[1]; [8]
  effect of inhibitor on permeability of fMet-Leu-Phe: but not in PepT1 knockout animals
[1]; [9]
  effect of inhibitor on permeability of fMet-Leu-Phe: significantly reduced

## NCC(=O)NCC(=O)O [GlyGly, glycylglycine] (H-Gly-Gly-OH)
[2]; jejunum, wild-type mice, 10 μM fMet-Leu-Phe + 50 mM GlyGly, 4 h
  effect of coperfused dipeptide on fMet-Leu-Phe-induced MPO activity: returned to control values

## N[C@@H](Cc1c[nH]cn1)C(=O)O [L-histidine]
[1]; [8]
  effect of inhibitor on permeability of fMet-Leu-Phe: no effect
[1]; [9]
  effect of inhibitor on permeability of fMet-Leu-Phe: no effect

## CSCC[C@H](NC=O)C(=O)N[C@@H](CC(C)C)C(=O)N[C@@H](Cc1ccccc1)C(=O)O [fMet-Leu-Phe, N-formyl-methionyl-leucyl-phenylalanine]
[3]; PepT1 knockout mice
  Vmax of hydrolysis: 3.3 ± 0.1 nmol/mg/min
[3]; wild-type mice
  Vmax of hydrolysis: 3.2 ± 0.2 nmol/mg/min
[4]
  effective permeability in PepT1 knockout versus wild-type mice: did not differ between the two genotypes
[5]; duodenal, jejunal and ileal segments, on average
  residual permeability in PepT1 knockout relative to wild-type mice: ~10%
[5]; duodenum, jejunum and ileum, 0.1 μM
  effective permeability in PepT1 knockout versus wild-type mice: considerably lower
[6]; duodenum and jejunum
  hydrolysis in intestinal segments: substantial hydrolysis
[6]; ileum and colon
  hydrolysis in intestinal segments: only minor hydrolysis
[7]
  intact tripeptide in portal vein: no intact tripeptide was found
[2]; colon, wild-type and PepT1 null mice, 4 h
  effect on MPO activity: without change
[2]; jejunum, PepT1 knockout mice, 4 h
  effect on MPO activity: no effect
[2]; jejunum, wild-type mice, 4 h perfusion of 10 μM fMet-Leu-Phe
  increase in MPO activity: about 2 fold
